Assay results from ChEMBL document CHEMBL2401640, “In search of flavivirus inhibitors: evaluation of different tritylated nucleoside analogues” (Eur J Med Chem, 2013).

Tests used:
[1] = Selectivity index, ratio of CC50 for african green monkey Vero cells to EC50 for YFV 17D
Summary of the method: (§1)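 Vero-B cells (ATCC CCL-81), grown in MEM with 10% FCS, seeded at 2 x 10⁴ cells/well in 2% FCS medium and left to adhere overnight. Infected with 100 CCID₅₀ of YFV-17D vaccine strain (one passage in Vero-B), then serial compound dilutions added. After one week, fixed with ethanol and stained with methylene blue. EC₅₀ for CPE inhibition and CC₅₀ from uninfected parallel cultures, both read visually.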

[2] = Cytotoxicity against mosquito C6/36 cells after 1 week; assay type: cell-based; details: aedes albopictus
[3] = Cytotoxicity against african green monkey Vero cells after 1 week; assay type: cell-based; details: chlorocebus sabaeus
Summary of the method: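 Vero-B cells in MEM with 2% FCS, seeded at 7 x 10³ (DENV assay) or 2 x 10⁴ (YFV assay) cells/well and left to adhere overnight. Serial compound dilutions were added without virus and incubated one week. Cells were ethanol-fixed and stained with 1% methylene blue. CC50, the concentration inhibiting cell growth by 50%, was determined visually.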

Yellow fever virus = assay: Antiviral activity against YFV 17D infected in african green monkey Vero cells assessed as inhibition of virus-induced cytopathic effect after 1 week; assay type: functional, cell-based; details: 168 h; summary of the method: as §1
dengue virus type 2 = assay: Antiviral activity against DENV serotype 2 NGC infected in mosquito C6/36 cells assessed as inhibition of virus-induced cytopathic effect after 1 week; assay type: functional, organism-based; details: C6/36, 168 h
[4] = Selectivity index, ratio of CC50 for mosquito C6/36 cells to EC50 for DENV serotype 2 NGC

SMILES	Ratio CC50/EC50 [1]	CC50 at 168 h [2] [µM]	CC50 at 168 h [3] [µM]	EC50 (Yellow fever virus) [µM]	EC50 (dengue virus type 2) [µM]	Ratio CC50/EC50 [4]
O=c1ccn([C@@H]2O[C@H](COC(c3ccccc3)(c3ccccc3)c3ccccc3)[C@@H](O)[C@H]2O)c(=O)[nH]1	4.5	10	18	4	6	1.67
O=c1ccn([C@@H]2O[C@H](COC(c3ccccc3)(c3ccccc3)c3ccccc3)[C@@H](OC(c3ccccc3)(c3ccccc3)c3ccccc3)[C@H]2O)c(=O)[nH]1	>85	> 10	> 85	1	1.75	>5
O=c1ccn([C@@H]2O[C@H](COC(c3ccccc3)(c3ccccc3)c3ccccc3)[C@@H](O)[C@H]2OC(c2ccccc2)(c2ccccc2)c2ccccc2)c(=O)[nH]1	>80	> 100	> 100	1.2	30	>3
O=c1ccn([C@@H]2O[C@H](CO)[C@@H](O)[C@H]2OC(c2ccccc2)(c2ccccc2)c2ccccc2)c(=O)[nH]1	1.4	40	35	25		
O=c1ccn([C@@H]2O[C@H](CO)[C@@H](OC(c3ccccc3)(c3ccccc3)c3ccccc3)[C@H]2O)c(=O)[nH]1	1.8	18	18	10		
O=c1ccn([C@H]2C[C@H](OC(c3ccccc3)(c3ccccc3)c3ccccc3)[C@@H](COC(c3ccccc3)(c3ccccc3)c3ccccc3)O2)c(=O)[nH]1	>70	> 65	> 65	0.9	3.7	>17
O=c1ccn([C@H]2C[C@H](OC(c3ccccc3)(c3ccccc3)c3ccccc3)[C@@H](CO)O2)c(=O)[nH]1	2.7	5	4	1.5		
Cc1cn([C@H]2C[C@H](OC(c3ccccc3)(c3ccccc3)c3ccccc3)[C@@H](COC(c3ccccc3)(c3ccccc3)c3ccccc3)O2)c(=O)[nH]c1=O	7	35	70	10		
Cc1cn([C@H]2C[C@H](O)[C@@H](COC(c3ccccc3)(c3ccccc3)c3ccccc3)O2)c(=O)[nH]c1=O		4	8			
Cc1cn([C@H]2C[C@H](OC(c3ccccc3)(c3ccccc3)c3ccccc3)[C@@H](CO)O2)c(=O)[nH]c1=O	1.8	10	18	10		
O=c1[nH]c(=O)n([C@@H]2O[C@H](COC(c3ccccc3)(c3ccccc3)c3ccccc3)[C@@H](O)[C@H]2O)cc1Cl	2.5	5	5	2		
O=c1[nH]c(=O)n([C@@H]2O[C@H](COC(c3ccccc3)(c3ccccc3)c3ccccc3)[C@@H](OC(c3ccccc3)(c3ccccc3)c3ccccc3)[C@H]2O)cc1Cl	2.9	1	2	0.7		
O=c1[nH]c(=O)n([C@@H]2O[C@H](COC(c3ccccc3)(c3ccccc3)c3ccccc3)[C@@H](O)[C@H]2OC(c2ccccc2)(c2ccccc2)c2ccccc2)cc1Cl	>90	30	> 70	0.75	17	1.75
O=c1[nH]c(=O)n([C@@H]2O[C@H](CO)[C@@H](O)[C@H]2OC(c2ccccc2)(c2ccccc2)c2ccccc2)cc1Cl	2	30	30	15		
O=c1[nH]cnc2c1ncn2[C@@H]1O[C@H](COC(c2ccccc2)(c2ccccc2)c2ccccc2)[C@@H](OC(c2ccccc2)(c2ccccc2)c2ccccc2)[C@H]1O	>40	10	10	< 0.4	1.5	6.6
O=c1[nH]cnc2c1ncn2[C@@H]1O[C@H](COC(c2ccccc2)(c2ccccc2)c2ccccc2)[C@@H](O)[C@H]1OC(c1ccccc1)(c1ccccc1)c1ccccc1		6	10			
Oc1ncnc2c1ncn2[C@@H]1O[C@H](COC(c2ccccc2)(c2ccccc2)c2ccccc2)[C@@H](O)[C@H]1O		30	30			
O=c1ccn([C@H]2C[C@H](O)[C@@H](COC(c3ccccc3)(c3ccccc3)c3ccccc3)O2)c(=O)[nH]1	1.7	8	5	3		
